3 molecules from ChEMBL document CHEMBL2010709, “Pinophilins A and B, inhibitors of mammalian A-, B-, and Y-family DNA polymerases and human cancer cell proliferation” (J Nat Prod, 2012) can be followed below.

By IC50 is commonly meant the concentration needed to halve the response being measured. One may read the GI50 as the concentration giving 50% growth inhibition.

A short description of data set [1]: Inhibition of Thermus aquaticus DNA polymerase assessed as inhibition of incorporation of dTTP into poly(dA)/oligo(dT)18 after 60 mins at 74 degC. Put shortly: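 Taq pol (0.05 units) was preincubated with compound (DMSO, sonicated) at 0 °C for 10 min, then reacted with poly(dA)/oligo(dT)18 (A/T = 2/1) and dTTP at 74 °C for 60 min. Activity was expressed relative to no-inhibitor control; mean ± SE, three independent experiments.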

The next data set addresses T1, DNA polymerase kappa (Homo sapiens, UniProt Q9UBT6).
T1 sequence (Q9UBT6 whole entry): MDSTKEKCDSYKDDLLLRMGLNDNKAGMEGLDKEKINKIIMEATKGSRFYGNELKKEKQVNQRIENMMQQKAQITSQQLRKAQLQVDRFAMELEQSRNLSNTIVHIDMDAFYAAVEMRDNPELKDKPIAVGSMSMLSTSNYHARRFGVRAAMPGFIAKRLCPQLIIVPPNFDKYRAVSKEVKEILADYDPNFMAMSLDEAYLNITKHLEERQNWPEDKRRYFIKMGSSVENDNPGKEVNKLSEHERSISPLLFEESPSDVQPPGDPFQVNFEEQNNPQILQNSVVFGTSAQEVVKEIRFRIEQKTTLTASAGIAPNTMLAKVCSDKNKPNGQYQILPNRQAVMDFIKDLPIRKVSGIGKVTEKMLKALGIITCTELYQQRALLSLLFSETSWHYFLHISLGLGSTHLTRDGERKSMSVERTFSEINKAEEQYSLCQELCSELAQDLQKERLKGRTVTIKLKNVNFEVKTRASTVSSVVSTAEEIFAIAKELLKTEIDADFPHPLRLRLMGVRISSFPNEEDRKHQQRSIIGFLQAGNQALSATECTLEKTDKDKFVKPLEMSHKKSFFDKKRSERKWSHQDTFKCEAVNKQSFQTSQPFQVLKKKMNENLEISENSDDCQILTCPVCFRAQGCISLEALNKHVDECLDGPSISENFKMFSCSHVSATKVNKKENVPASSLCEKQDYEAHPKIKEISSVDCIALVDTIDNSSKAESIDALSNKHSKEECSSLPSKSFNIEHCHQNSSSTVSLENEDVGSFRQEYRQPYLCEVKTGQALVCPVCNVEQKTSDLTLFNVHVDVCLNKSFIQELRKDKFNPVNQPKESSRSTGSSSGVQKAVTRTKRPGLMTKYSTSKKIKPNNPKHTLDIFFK
Kind of data set: Inhibition of human C-terminal-His6-tagged DNA polymerase kappa expressed in Escherichia coli assessed as inhibition of incorporation of dTTP into poly(dA)/oligo(dT)18 after 60 mins. Put shortly: (§1)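 Compound in DMSO was sonicated for 30 s, then held with enzyme (0.05 units final) at 0 °C for 10 min in 50 mM Tris-HCl pH 7.5, 1 mM DTT, 50% glycerol, 0.1 mM EDTA. The mixture was added to the standard reaction mix with poly(dA)/oligo(dT)18 (A/T = 2/1) and dTTP, 37 °C, 60 min. Activity was relative to no-inhibitor control; mean ± SE, three independent experiments.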

The target of a further data set is Deoxyribonuclease-1 (Bos taurus, UniProt P00639). Kind of data set: Inhibition of bovine deoxyribonuclease 1 using [3H]-labelled DNA after 30 mins by agarose gel electrophoresis.
Data set [2] concerns BALL-1. Nature of the data set: Growth inhibition of human BALL-1 cells after 24 hrs by WST-1 assay. Type of data set: functional. The settings on record: BALL-1, 24 h. Put shortly: (§2)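 Cancer cells were grown in McCoy's 5A with 10% FBS and penicillin/streptomycin, 37 °C, 5% CO2. Cells were seeded at 1 × 10^4 per well, cultured 12 h, then given compound (10 mM DMSO stock diluted in medium, 0.5% DMSO) for 24 h. WST-1 was added for 4 h and absorbance read at 450/630 nm. GI50 given as mean ± SE, five independent experiments.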
(In general: Tetrazolium dyes change colour on reduction, which living cells bring about.)

Data set [3] has as its system BALL-1. Nature of the data set: Cell cycle arrest in human BALL-1 cells assessed as accumulation at S-phase at GI50 by tritiated thymidine incorporation assay. Type of data set: functional, cell-based. (In general: Uptake of a labelled nucleoside into DNA is a usual measure of proliferation.)
A further data set has as its system Tequatrovirus T4. Kind of data set: Inhibition of T4 bacteriophage DNA polymerase assessed as inhibition of incorporation of dTTP into activated DNA primer after 60 mins.
A short description of data set [4]: Inhibition of calf DNA primase of polymerase alpha. More on the design: species or system Bos taurus.
The nature of data set [5]: Inhibition of T7 RNA polymerase assessed as inhibition of incorporation of [3H]UTP after 30 mins by liquid scintillation counting. Set-up: species or system Escherichia phage T7.
Data set [6] deals with DNA nucleotidylexotransferase (Bos taurus, UniProt P06526). Nature of the data set: Inhibition of calf TdT assessed as inhibition of incorporation of dTTP into oligo(dT)18(3'OH) after 60 mins. A digest of the protocol: (§3)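 Enzyme (0.05 units) was preincubated with compound in DMSO at 0 °C for 10 min in Tris-HCl pH 7.5/DTT/glycerol/EDTA buffer, then reacted at 37 °C for 60 min. Substrates were poly(rA)/oligo(dT)18 (A/T = 2/1) plus dTTP for HIV-1 RT, and oligo(dT)18 (3′-OH) primer plus dTTP for calf thymus TdT. Activity was relative to uninhibited control; mean ± SE of three experiments.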

A short description of data set [7]: Inhibition of human His6-tagged DNA polymerase gamma expressed using baculovirus assessed as inhibition of incorporation of dTTP into poly(dA)/oligo(dT)18 after 60 mins. Put shortly: as §1
A further data set concerns NUGC-3. Kind of data set: Growth inhibition of human NUGC3 cells after 24 hrs by WST-1 assay. The settings on record: NUGC-3, 24 h. Type of data set: functional. A digest of the protocol:
as §2

A further data set concerns HeLa. Nature of the data set: Growth inhibition of human HeLa cells after 24 hrs by WST-1 assay. Type of data set: functional. Put shortly:
as §2

The nature of data set [8]: Inhibition of Escherichia coli polymerase DNA polymerase 1 klenow fragment assessed as inhibition of incorporation of dTTP into poly(dA)/oligo(dT)18 after 60 mins. A digest of the protocol: as §1
Data set [9] is described as follows: Growth inhibition of HDF cells after 72 hrs by WST-1 assay. Type of data set: cell-based. Conditions: human. A digest of the protocol: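 Normal cells (HDF, HUVEC) were grown in Eagle's MEM with 4.5 g/L glucose, 10% FCS, 5 mM L-glutamine and penicillin/streptomycin, 37 °C, 5% CO2. Cells were seeded at 1 × 10^4 per well, cultured 12 h, then exposed to compound (0.5% DMSO final) for 72 h. Viability was read by WST-1 at 450/630 nm. GI50 given as mean ± SE of five experiments.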

The subject of a further data set is HCT-116. Kind of data set: Growth inhibition of against human HCT116 cells after 24 hrs by WST-1 assay. The data set is classed as functional. Conditions: HCT-116, 24 h. A digest of the protocol:
as §2

Data set [10] addresses Human immunodeficiency virus type 1 reverse transcriptase (Human immunodeficiency virus 1, UniProt Q72547). Kind of data set: Inhibition of HIV-1 reverse transcriptase assessed as inhibition of incorporation of dTTP into poly(rA)/oligo(dT)18 after 60 mins. Put shortly:
as §3

Data set [11] has as its target Inosine-5'-monophosphate dehydrogenase 2 (Mus musculus, UniProt P24547). Kind of data set: Inhibition of mouse IMP dehydrogenase 2.
A further data set deals with Thermus aquaticus. Kind of data set: Inhibition of Thermus aquaticus DNA polymerase assessed as inhibition of incorporation of dTTP into activated DNA primer after 60 mins.
Data set [12] in a line: Inhibition of human DNA polymerase epsilon assessed as inhibition of incorporation of dTTP into poly(dA)/oligo(dT)18 after 60 mins. A digest of the protocol: as §1
Data set [13] in a line: Inhibition of cauliflower DNA polymerase alpha assessed as inhibition of incorporation of dTTP into poly(dA)/oligo(dT)18 after 60 mins. More on the design: species or system Brassica oleracea var. botrytis. A digest of the protocol: as §1

Active and inactive are the calls of the source. The rule behind the calls is not given here.

Sequence of DNA nucleotidylexotransferase (P06526 whole entry): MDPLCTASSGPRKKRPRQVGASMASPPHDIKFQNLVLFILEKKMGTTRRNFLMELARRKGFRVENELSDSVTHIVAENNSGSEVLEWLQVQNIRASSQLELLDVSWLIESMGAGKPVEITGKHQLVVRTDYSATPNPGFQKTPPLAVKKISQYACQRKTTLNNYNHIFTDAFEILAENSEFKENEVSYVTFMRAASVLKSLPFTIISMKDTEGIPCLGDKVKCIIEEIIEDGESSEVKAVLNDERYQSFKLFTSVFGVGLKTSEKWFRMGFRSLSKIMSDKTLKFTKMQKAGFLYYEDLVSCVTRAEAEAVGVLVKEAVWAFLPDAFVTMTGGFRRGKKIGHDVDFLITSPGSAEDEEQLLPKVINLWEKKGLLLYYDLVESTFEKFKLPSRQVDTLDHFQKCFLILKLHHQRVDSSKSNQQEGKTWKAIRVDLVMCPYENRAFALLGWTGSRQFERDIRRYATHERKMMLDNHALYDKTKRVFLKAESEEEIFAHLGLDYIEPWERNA
Sequence of Inosine-5'-monophosphate dehydrogenase 2 (P24547 whole entry): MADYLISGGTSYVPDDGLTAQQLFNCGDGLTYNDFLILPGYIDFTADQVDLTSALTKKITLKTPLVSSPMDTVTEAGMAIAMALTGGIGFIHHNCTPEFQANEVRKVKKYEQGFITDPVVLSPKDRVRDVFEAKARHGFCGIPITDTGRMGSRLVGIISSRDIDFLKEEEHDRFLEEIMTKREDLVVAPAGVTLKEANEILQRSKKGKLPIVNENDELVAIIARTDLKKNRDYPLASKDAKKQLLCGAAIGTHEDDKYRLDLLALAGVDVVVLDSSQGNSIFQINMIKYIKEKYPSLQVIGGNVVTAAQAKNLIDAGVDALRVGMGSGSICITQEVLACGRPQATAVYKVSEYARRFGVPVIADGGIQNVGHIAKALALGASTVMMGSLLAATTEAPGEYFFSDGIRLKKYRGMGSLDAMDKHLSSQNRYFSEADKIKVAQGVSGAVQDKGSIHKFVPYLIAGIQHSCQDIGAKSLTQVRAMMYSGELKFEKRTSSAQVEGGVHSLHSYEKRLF
Sequence of Deoxyribonuclease-1 (P00639 whole entry): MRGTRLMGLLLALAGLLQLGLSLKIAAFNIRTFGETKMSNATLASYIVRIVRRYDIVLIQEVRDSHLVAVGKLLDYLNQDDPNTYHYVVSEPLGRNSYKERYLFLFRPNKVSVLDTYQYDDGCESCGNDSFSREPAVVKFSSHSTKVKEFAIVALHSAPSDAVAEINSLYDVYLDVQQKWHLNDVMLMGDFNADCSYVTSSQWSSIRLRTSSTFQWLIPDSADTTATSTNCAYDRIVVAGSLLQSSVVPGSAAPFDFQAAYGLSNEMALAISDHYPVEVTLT

Take `Cc1cc(O)cc(O)c1C(=O)O[C@H]1[C@@H]2COC(/C=C/CO)=CC2=CC(=O)[C@@]1(C)O` [PINOPHILIN B]: the IC50 in data set [1] was greater than 200 µM; at DNA polymerase kappa it was 88.9 µM; at Deoxyribonuclease-1, greater than 200 µM; in data set [4], greater than 200 µM; in data set [5], greater than 200 µM; in data set [6] it was greater than 200 µM. Further, the IC50 was 93.7 µM in [7]; greater than 200 µM in data set [8]; greater than 200 µM in data set [10]; greater than 200 µM in data set [11]; 93.9 µM in data set [12]; greater than 200 µM in data set [13]. Moreover, the GI50 is 90.4 µM in the data set with BALL-1 [2], 96.8 µM in the data set on NUGC-3, 99 µM with HeLa and 92.5 µM in the data set with HCT-116. Besides, in the data set with BALL-1 [3], the result was Active. Also, the inhibition entry in the data set with Tequatrovirus T4 and in the data set with Thermus aquaticus was “inactive” in each case. In addition, the concentration for 50% growth inhibition (GI50) at 72 h in data set [9] is greater than 200 µM.
For `C/C=C/C1=CC2=CC(=O)[C@@](C)(O)[C@@H](OC(=O)c3c(C)cc(O)cc3O)[C@@H]2CO1`, the half-inhibitory concentration (IC50) was greater than 200 µM in [1]; 59.8 µM at DNA polymerase kappa; greater than 200 µM against Deoxyribonuclease-1; greater than 200 µM in [4]; greater than 200 µM in data set [5]; greater than 200 µM in [6]. For the same molecule, the IC50 in data set [7] is 67.3 µM; in [8] it was greater than 200 µM; in [10] it was greater than 200 µM; in [11], greater than 200 µM; in data set [12] it was 65.6 µM; in [13], greater than 200 µM. The GI50 in the data set on BALL-1 [2] is 62 µM; in the data set on NUGC-3 it was 66.4 µM; with HeLa, 68.8 µM; in the data set on HCT-116, 64.6 µM. The outcome with BALL-1 [3] was Active. For the same molecule, the inhibition result in the data set with Tequatrovirus T4 and in the data set with Thermus aquaticus was “inactive” throughout. For the same molecule, the 50% growth inhibitory concentration (GI50) at 72 h in data set [9] was greater than 200 µM.
As for `C/C=C/C1=CC2=CC(=O)[C@@](C)(OC(=O)c3c(C)cc(O)cc3O)[C@@H](O)[C@@H]2CO1` [PINOPHILIN A], the IC50 in data set [1] is greater than 200 µM; on DNA polymerase kappa it was 48.6 µM; against Deoxyribonuclease-1, greater than 200 µM; in data set [4], greater than 200 µM; in data set [5], greater than 200 µM; in data set [6] it was greater than 200 µM. Besides, the IC50 in data set [7] is 55.6 µM; in data set [8], greater than 200 µM; in [10] it was greater than 200 µM; in data set [11], greater than 200 µM; in data set [12], 52 µM; in data set [13] it was greater than 200 µM. The GI50 was 50.2 µM in the data set on BALL-1 [2], 54.7 µM with NUGC-3, 55.6 µM in the data set on HeLa and 51.3 µM in the data set with HCT-116. Also, the result with BALL-1 [3] was Active. For the same molecule, the inhibition entry with Tequatrovirus T4 and with Thermus aquaticus was “inactive” in each case. Besides, the GI50 at 72 h in data set [9] is greater than 200 µM.
